Assay results as given in ChEMBL document CHEMBL1649152, “Pharmacokinetics of hydroxychloroquine and its clinical implications in chemoprophylaxis against malaria caused by Plasmodium vivax” (Antimicrob Agents Chemother, 2009).
The source made the active and inactive calls. The rule behind the calls is not given here.

Assays:
[1] = Tmax in healthy human at 400 mg, po administered as single dose; assay type: ADME, organism-based; conditions: in vivo
Summary of the method: (§1)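 Six healthy subjects (study Ia), fasted from 10 h before to 4 h after the oral dose; serial plasma sampled up to 314 h. Plasma extracted with diethyl ether, then reversed-phase HPLC on a C18 column with fluorescence detection (ex 320/em 370 nm). Noncompartmental analysis: Cmax and Tmax observed; terminal t1/2 = ln2/λz; AUC by linear-log trapezoidal, AUCinf extrapolated.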

[2] = Cmax in healthy human plasma at 400 mg, po administered as single dose; assay type: ADME, organism-based; design: dose 400 mg, route oral; summary of the method: as §1
[3] = Terminal half life in healthy human at 400 mg, po administered as single dose; assay type: ADME, organism-based; conditions: in vivo, read-out: beta t1/2 (converted); summary of the method: as §1
[4] = AUC (last) in healthy human at 400 mg, po administered as single dose; assay type: ADME, organism-based; design: dose 400 mg, time 0 - last, route oral; conditions: plasma; summary of the method: as §1
[5] = AUC (infinity) in healthy human at 400 mg, po administered as single dose; assay type: ADME, organism-based; design: dose 400 mg, time infinity, route oral; conditions: plasma; summary of the method: as §1
[6] = Apparent oral clearance in healthy human at 400 mg, po administered as single dose; assay type: ADME, organism-based; conditions: in vivo
[7] = Apparent peripheral distribution volume in healthy human at 400 mg, po administered as single dose; assay type: ADME, organism-based; conditions: in vivo, read-out: Vz/F
[8] = tested on: Homo sapiens; assay: Tmax in healthy human assessed as desethylchloroquine level at 400 mg, po administered as single dose; assay type: ADME, organism-based; conditions: in vivo; summary of the method: as §1
[9] = tested on: Homo sapiens; assay: Cmax in healthy human plasma assessed as desethylchloroquine level at 400 mg, po administered as single dose; assay type: ADME, organism-based; design: dose 400 mg, route oral; conditions: in vivo; summary of the method: as §1
[10] = tested on: Homo sapiens; assay: Terminal half life in healthy human assessed as desethylchloroquine level at 400 mg, po administered as single dose; assay type: ADME, organism-based; conditions: in vivo; summary of the method: as §1
[11] = tested on: Homo sapiens; assay: AUC (last) in healthy human assessed as desethylchloroquine level at 400 mg, po administered as single dose; assay type: ADME, organism-based, Plasma; design: dose 400 mg, time 0 - last, route oral; conditions: in vivo; summary of the method: as §1
[12] = tested on: Homo sapiens; assay: AUC (infinity) in healthy human assessed as desethylchloroquine level at 400 mg, po administered as single dose; assay type: ADME, organism-based, Plasma; design: dose 400 mg, route oral, time infinity; conditions: in vivo; summary of the method: as §1
[13] = tested on: Homo sapiens; assay: Ratio of AUC for desethylchloroquine level to AUC for compound in healthy human at 400 mg, po administered as single dose; assay type: ADME, organism-based; conditions: in vivo
Summary of the method: (§2)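 Six healthy volunteers in study Ia, fasted from 10 h before to 4 h after dosing, sampled serially up to 314 h. Plasma was stored at –70°C, ether-extracted from ammonia-alkalinised plasma with an internal standard, and assayed by C18 RP-HPLC with fluorescence (ex 320/em 370 nm). Calibration was 10–2,000 ng/ml for parent and 5–200 ng/ml for DCQ/BDCQ. Metabolite and parent AUCs came from noncompartmental linear-log trapezoidal analysis with λz extrapolation to infinity.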

[14] = tested on: Homo sapiens; assay: Ratio of AUC for bisdesethylchloroquine level to AUC for compound in healthy human at 400 mg, po administered as single dose; assay type: ADME, organism-based; conditions: in vivo; summary of the method: as §2
[15] = tested on: Homo sapiens; assay: Tmax in healthy human assessed as bisdesethylchloroquine level at 400 mg, po administered as single dose; assay type: ADME, organism-based; conditions: in vivo; summary of the method: as §1
[16] = tested on: Homo sapiens; assay: Cmax in healthy human plasma assessed as bisdesethylchloroquine level at 400 mg, po administered as single dose; assay type: ADME, organism-based; design: dose 400 mg, route oral; conditions: in vivo; summary of the method: as §1
[17] = tested on: Homo sapiens; assay: Terminal half life in healthy human assessed as bisdesethylchloroquine level at 400 mg, po administered as single dose; assay type: ADME, organism-based; conditions: in vivo; summary of the method: as §1
[18] = tested on: Homo sapiens; assay: AUC (last) in healthy human assessed as bisdesethylchloroquine level at 400 mg, po administered as single dose; assay type: ADME, organism-based, Plasma; design: dose 400 mg, route oral, time 0 - last; conditions: in vivo; summary of the method: as §1
[19] = tested on: Homo sapiens; assay: AUC (infinity) in healthy human assessed as bisdesethylchloroquine level at 400 mg, po administered as single dose; assay type: ADME, organism-based, Plasma; design: dose 400 mg, time infinity, route oral; conditions: in vivo; summary of the method: as §1
[20] = tested on: Plasmodium vivax; assay: Antimalarial activity against Plasmodium vivax infected in patient assessed as prophylaxis at 400 mg, po once a week

Work on `CCN(CCO)CCCC(C)Nc1ccnc2cc(Cl)ccc12` (stereo not given) [HYDROXYCHLOROQUINE] yielded a Tmax [1] of 2.4 h, a Cmax [2] of 1220 nM and a half-life [3] of 172 h. It also gave an AUC(0-t) [4] of 75.4 µM·h, an AUC(0-inf) [5] of 102 µM·h and a CL/F [6] of 200 mL/min. The Vd/F [7] was 2850 L, the Tmax [8] was 6.1 h and the Cmax [9] was 60 nM. For the same compound, the “beta t1/2” value [10] was 549.9 h, the AUC [11] was 12.2 µM·h and the AUC [12] was 37.7 µM·h. The Ratio [13] was 0.39, the Ratio [14] was 0.63 and the Tmax [15] was 72.8 h. The Cmax [16] was 360 nM, the “beta t1/2” value [17] was 241 h and the AUC [18] was 34 µM·h. For the same compound, the AUC [19] was 53.6 µM·h and the Activity [20] was “inactive”.
